Reference: ChEMBL document CHEMBL1138470, “Discovery and characterization of the N-phenyl-N'-naphthylurea class of p38 kinase inhibitors” (Bioorg Med Chem Lett, 2009)
One block for each molecule: values may come before it. Active and inactive are the calls of the source. The calls are words filed in the database; no cut-off is given here.

Key:
[1] = target: T1, Mitogen-activated protein kinase 14 (Homo sapiens, UniProt Q16539)
[2] = target: T1, Mitogen-activated protein kinase 14; assay: Binding affinity to p38alpha assessed as inhibition of ATF2 phosphorylation preincubated for 4 hrs
[3] = tested on: Blood; assay: Inhibition of LPS-induced TNFalpha production in human whole blood; type: functional, tissue-based
Summary of the method: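 LPS-stimulated TNFα production in whole blood from human donors; IC50 reported as geometric mean of 4–12 donor experiments, SD typically ±50% of the value.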

[4] = tested on: THP-1; assay: Inhibition of LPS-induced TNFalpha production in human THP1 cells; type: functional, cell-based
Summary of the method: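 LPS-stimulated TNFα release from THP-1 cells; IC50 values are means of 2–4 experiments, SD for n > 2 typically ±50% of the value.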

[5] = Inhibition of VEGFR
[6] = target: Hepatocyte growth factor receptor (Homo sapiens) (UniProt P08581); assay: Inhibition of HGFR at => 3 ug/mL
[7] = Inhibition of PHK1 at => 3 ug/mL
[8] = target: Ephrin type-A receptor 2 (Homo sapiens, UniProt P29317); assay: Inhibition of ECK
[9] = target: Tyrosine-protein kinase CSK (Homo sapiens) (UniProt P41240); assay: Inhibition of CSK at 3 uM
[10] = target: Serine/threonine-protein kinase B-raf (Homo sapiens, UniProt P15056); assay: Inhibition of bRaf
[11] = target: Dual specificity mitogen-activated protein kinase kinase 1 (Homo sapiens) (UniProt Q02750); assay: Inhibition of MKK1 at => 3 ug/mL
[12] = target: Rho-associated protein kinase 2 (Homo sapiens) (UniProt O75116); assay: Inhibition of ROCK2 at => 3 ug/mL
[13] = target: Tyrosine-protein kinase TXK (Homo sapiens) (UniProt P42681); assay: Inhibition of TXK at => 3 ug/mL
[14] = target: Mitogen-activated protein kinase kinase kinase 14 (Homo sapiens) (UniProt Q99558); assay: Inhibition of NIK at => 3 ug/mL
[15] = target: Mitogen-activated protein kinase 8 (Homo sapiens) (UniProt P45983); assay: Inhibition of […] at => 3 ug/mL
[16] = target: Glycogen synthase kinase-3 beta (Homo sapiens) (UniProt P49841); assay: Inhibition of GSK3-beta at => 3 ug/mL
[17] = target: Epidermal growth factor receptor (Homo sapiens, UniProt P00533); assay: Inhibition of EGFR
[18] = target: Ephrin type-A receptor 3 (Homo sapiens, UniProt P29320); assay: Inhibition of HEK
[19] = target: RAC-alpha serine/threonine-protein kinase (Homo sapiens, UniProt P31749); assay: Inhibition of PKBalpha/Akt1
[20] = target: Cyclin-dependent kinase 1 (Homo sapiens) (UniProt P06493); assay: Inhibition of CDK1 at => 3 ug/mL
[21] = target: Ribosomal protein S6 kinase alpha-3 (Homo sapiens) (UniProt P51812); assay: Inhibition of RSK2 at => 3 ug/mL
[22] = target: Tyrosine-protein kinase JAK3 (Homo sapiens) (UniProt P52333); assay: Inhibition of JAK3 at => 3 ug/mL
[23] = target: Casein kinase I isoform alpha (Homo sapiens) (UniProt P48729); assay: Inhibition of CK1 at => 3 ug/mL
[24] = target: MAP kinase-activated protein kinase 5 (Homo sapiens) (UniProt Q8IW41); assay: Inhibition of PRAK at => 3 ug/mL
[25] = target: Insulin-like growth factor 1 receptor (Homo sapiens) (UniProt P08069); assay: Inhibition of IGF1R at => 3 ug/mL
[26] = target: 3-phosphoinositide-dependent protein kinase 1 (Homo sapiens) (UniProt O15530); assay: Inhibition of PDK1 at => 3 ug/mL
[27] = target: Ribosomal protein S6 kinase alpha-3 (Homo sapiens) (UniProt P51812); assay: Inhibition of MAPKAPK1B at => […] ug/mL
[28] = target: Tyrosine-protein kinase BTK (Homo sapiens) (UniProt Q06187); assay: Inhibition of BTK at => 3 ug/mL
[29] = target: Insulin receptor (Homo sapiens) (UniProt P06213); assay: Inhibition of IR at => 3 ug/mL
[30] = target: MAP kinase-activated protein kinase 2 (Homo sapiens) (UniProt P49137); assay: Inhibition of MAPKAPK2 at => […] ug/mL
[31] = target: Tyrosine-protein kinase ABL1 (Homo sapiens, UniProt P00519); assay: Inhibition of Abl
[32] = Inhibition of PI3K at => 3 ug/mL
[33] = target: Tyrosine-protein kinase SYK (Homo sapiens) (UniProt P43405); assay: Inhibition of SYK at => 3 ug/mL
[34] = Inhibition of pp60src
[35] = target: Tyrosine-protein kinase Lck (Homo sapiens) (UniProt P06239); assay: Inhibition of LCK at => 3 ug/mL
[36] = target: Protein kinase C alpha type (Homo sapiens) (UniProt P17252); assay: Inhibition of PKCalpha at => 3 ug/mL
[37] = target: Mitogen-activated protein kinase 9 (Homo sapiens, UniProt P45984); assay: Inhibition of JNK2alpha2 by exchange curve binding kinetic analysis
[38] = Inhibition of FGFR
[39] = target: Tyrosine-protein kinase Lyn (Homo sapiens, UniProt P07948); assay: Inhibition of Lyn
[40] = target: RAF proto-oncogene serine/threonine-protein kinase (Homo sapiens, UniProt P04049); assay: Inhibition of craf
[41] = target: Dual specificity tyrosine-phosphorylation-regulated kinase 1A (Homo sapiens) (UniProt Q13627); assay: Inhibition of DYRK1A at => 3 ug/mL
[42] = Inhibition of CK2 at => 3 ug/mL
[43] = tested on: Mus musculus; assay: Inhibition of LPS-induced endotoxemia in mouse assessed as inhibition of TNFalpha production at 3 mg/kg, po; type: functional
Summary of the method: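 Mouse LPS-induced endotoxemia model; compound given orally at 3 mg/kg, and TNFα production is measured and expressed as percent inhibition.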

[44] = target: Serine/threonine-protein kinase Sgk1 (Homo sapiens) (UniProt O00141); assay: Inhibition of SGK at => 3 ug/mL
[45] = target: Focal adhesion kinase 1 (Homo sapiens) (UniProt Q05397); assay: Inhibition of PTK2 at => 3 ug/mL
[46] = Inhibition of IKK at => 3 ug/mL
[47] = target: Ribosomal protein S6 kinase beta-1 (Homo sapiens) (UniProt P23443); assay: Inhibition of S6K1 at => 3 ug/mL
[48] = Inhibition of PKA at => […] ug/mL
[49] = Inhibition of ERK at => 3 ug/mL
[50] = target: T1, Mitogen-activated protein kinase 14; assay: Binding affinity to p38alpha by exchange curve binding kinetic analysis
[51] = Aqueous solubility at pH 7.4; type: physicochemical
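Wherever Tm is given: thermal denaturation measurement of the p38alpha–inhibitor complex, reporting its melting point as a readout of binding.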

T1 sequence (Q16539 whole entry): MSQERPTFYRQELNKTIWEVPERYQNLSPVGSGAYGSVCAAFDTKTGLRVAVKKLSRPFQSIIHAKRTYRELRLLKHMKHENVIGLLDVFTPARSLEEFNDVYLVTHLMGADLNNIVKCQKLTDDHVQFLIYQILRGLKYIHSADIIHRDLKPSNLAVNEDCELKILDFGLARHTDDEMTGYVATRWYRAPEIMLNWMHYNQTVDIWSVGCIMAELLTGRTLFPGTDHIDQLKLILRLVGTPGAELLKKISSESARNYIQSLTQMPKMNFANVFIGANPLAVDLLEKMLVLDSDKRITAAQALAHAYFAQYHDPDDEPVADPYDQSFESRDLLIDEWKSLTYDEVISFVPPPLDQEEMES
Sequence of Ribosomal protein S6 kinase alpha-3 (Homo sapiens) (P51812 whole entry): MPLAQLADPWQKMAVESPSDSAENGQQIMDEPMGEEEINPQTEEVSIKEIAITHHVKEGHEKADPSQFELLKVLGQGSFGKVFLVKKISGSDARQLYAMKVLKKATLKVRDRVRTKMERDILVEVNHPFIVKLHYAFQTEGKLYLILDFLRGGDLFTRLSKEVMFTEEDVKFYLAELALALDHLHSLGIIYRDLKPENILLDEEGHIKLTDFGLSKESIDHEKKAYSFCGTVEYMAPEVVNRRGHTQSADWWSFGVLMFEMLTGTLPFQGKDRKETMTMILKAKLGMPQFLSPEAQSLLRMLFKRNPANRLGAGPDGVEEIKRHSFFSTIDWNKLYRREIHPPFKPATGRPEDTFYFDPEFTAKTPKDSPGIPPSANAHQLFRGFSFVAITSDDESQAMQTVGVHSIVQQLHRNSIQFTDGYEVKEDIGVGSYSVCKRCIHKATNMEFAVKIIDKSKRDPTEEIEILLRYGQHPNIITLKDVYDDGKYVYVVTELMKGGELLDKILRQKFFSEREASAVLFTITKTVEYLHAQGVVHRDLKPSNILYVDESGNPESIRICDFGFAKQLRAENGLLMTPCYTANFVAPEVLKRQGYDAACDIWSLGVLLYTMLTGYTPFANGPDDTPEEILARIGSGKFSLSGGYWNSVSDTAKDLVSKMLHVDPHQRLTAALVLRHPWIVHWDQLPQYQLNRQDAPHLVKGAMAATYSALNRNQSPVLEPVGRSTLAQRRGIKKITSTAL
Sequence of Tyrosine-protein kinase Lyn (P07948 whole entry): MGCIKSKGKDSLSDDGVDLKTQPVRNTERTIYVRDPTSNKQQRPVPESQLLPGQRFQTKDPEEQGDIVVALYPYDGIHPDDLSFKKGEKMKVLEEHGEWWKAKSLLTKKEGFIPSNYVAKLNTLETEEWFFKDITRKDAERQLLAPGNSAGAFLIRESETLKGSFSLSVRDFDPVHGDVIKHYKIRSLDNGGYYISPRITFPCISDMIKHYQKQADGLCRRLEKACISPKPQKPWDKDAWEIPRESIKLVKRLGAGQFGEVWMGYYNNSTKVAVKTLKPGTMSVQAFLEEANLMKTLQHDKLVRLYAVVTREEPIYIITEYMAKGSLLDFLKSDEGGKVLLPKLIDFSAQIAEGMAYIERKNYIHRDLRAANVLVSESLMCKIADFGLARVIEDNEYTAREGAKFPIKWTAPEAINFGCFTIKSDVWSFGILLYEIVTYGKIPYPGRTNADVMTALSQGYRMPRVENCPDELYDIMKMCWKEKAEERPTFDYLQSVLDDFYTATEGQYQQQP
Sequence of Casein kinase I isoform alpha (Homo sapiens) (P48729 2-337 limits assumed): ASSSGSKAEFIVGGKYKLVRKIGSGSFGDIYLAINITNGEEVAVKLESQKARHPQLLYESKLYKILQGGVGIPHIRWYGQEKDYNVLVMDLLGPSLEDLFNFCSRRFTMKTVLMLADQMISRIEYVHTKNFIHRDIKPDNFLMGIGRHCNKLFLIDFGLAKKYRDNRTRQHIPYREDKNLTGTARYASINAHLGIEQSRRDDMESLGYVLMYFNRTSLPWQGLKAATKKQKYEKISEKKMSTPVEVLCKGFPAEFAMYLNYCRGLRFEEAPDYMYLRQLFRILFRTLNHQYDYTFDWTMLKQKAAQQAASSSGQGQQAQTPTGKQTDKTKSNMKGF
Sequence of Focal adhesion kinase 1 (Homo sapiens) (Q05397 2-1052 limits assumed): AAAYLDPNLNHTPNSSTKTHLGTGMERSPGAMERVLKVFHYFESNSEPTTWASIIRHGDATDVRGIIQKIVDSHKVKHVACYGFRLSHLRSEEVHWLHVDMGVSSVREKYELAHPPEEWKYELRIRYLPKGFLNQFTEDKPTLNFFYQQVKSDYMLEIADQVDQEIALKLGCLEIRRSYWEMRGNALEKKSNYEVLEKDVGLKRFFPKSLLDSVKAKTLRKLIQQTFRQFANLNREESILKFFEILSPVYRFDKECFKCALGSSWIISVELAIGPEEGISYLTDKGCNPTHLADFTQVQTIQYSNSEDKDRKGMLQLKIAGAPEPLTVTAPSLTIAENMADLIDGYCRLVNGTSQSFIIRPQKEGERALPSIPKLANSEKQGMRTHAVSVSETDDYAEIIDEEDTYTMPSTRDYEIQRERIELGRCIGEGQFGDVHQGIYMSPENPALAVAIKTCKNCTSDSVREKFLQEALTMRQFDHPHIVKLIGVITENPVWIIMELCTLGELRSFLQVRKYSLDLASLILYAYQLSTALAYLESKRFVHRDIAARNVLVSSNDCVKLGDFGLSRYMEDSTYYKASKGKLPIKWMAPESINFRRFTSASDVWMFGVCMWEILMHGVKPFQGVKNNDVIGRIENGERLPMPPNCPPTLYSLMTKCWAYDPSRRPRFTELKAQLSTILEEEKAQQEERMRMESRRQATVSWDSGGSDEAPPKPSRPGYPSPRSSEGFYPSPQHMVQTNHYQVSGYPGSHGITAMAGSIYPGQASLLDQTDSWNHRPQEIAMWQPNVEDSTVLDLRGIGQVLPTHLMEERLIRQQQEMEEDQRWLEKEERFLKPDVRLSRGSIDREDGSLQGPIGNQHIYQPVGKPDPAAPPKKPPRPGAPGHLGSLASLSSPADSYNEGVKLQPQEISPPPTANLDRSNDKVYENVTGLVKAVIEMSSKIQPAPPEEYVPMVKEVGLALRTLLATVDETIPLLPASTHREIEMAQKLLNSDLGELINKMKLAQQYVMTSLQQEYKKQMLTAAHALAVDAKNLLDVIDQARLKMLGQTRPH
Sequence of RAF proto-oncogene serine/threonine-protein kinase (P04049 whole entry): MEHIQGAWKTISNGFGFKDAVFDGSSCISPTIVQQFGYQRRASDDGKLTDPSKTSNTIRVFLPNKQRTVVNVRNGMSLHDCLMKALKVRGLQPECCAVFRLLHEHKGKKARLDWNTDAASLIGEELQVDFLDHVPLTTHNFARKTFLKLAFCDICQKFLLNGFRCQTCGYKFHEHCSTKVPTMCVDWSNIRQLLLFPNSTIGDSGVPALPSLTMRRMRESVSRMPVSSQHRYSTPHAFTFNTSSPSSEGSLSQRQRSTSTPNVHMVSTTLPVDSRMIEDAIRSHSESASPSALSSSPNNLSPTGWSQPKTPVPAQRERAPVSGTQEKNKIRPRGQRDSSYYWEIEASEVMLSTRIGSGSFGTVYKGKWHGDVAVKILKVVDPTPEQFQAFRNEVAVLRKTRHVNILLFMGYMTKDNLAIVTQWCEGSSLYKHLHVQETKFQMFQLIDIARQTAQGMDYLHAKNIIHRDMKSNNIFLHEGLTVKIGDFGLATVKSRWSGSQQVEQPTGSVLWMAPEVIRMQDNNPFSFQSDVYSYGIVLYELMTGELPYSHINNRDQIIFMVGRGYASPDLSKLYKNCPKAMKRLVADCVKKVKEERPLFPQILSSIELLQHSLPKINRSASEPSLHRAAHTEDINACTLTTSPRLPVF
Sequence of Tyrosine-protein kinase ABL1 (P00519 whole entry): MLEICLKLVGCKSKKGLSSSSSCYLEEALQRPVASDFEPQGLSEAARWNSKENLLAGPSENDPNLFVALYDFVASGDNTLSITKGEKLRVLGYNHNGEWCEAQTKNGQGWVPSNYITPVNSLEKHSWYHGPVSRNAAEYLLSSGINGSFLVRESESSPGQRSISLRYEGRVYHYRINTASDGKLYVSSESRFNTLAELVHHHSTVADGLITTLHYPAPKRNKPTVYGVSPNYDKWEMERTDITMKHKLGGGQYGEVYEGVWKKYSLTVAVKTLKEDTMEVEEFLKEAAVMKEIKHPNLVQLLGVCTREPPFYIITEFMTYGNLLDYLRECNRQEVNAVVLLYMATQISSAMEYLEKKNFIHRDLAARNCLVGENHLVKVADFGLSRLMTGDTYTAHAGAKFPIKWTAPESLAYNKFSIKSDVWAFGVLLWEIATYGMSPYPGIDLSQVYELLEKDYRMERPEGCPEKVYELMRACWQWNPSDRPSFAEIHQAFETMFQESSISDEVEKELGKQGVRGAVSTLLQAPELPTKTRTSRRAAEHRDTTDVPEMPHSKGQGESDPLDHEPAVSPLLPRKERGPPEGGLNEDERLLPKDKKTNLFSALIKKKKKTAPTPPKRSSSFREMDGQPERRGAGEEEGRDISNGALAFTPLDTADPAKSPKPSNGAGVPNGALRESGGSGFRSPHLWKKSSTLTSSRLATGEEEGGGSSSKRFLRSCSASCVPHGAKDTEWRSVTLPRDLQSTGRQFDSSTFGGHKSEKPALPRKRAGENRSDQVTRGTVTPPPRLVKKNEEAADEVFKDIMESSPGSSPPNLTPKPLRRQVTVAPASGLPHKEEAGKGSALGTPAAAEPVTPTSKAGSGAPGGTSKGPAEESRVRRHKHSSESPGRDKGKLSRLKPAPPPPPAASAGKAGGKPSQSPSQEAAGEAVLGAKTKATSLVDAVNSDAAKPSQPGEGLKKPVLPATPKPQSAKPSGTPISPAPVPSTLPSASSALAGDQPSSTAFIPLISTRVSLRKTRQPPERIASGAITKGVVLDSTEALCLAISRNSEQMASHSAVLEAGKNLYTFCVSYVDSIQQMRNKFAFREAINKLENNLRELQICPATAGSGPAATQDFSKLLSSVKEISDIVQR

SMILES: COc1c(NC(=O)c2cc3ccccc3o2)cc(C(C)(C)C)cc1NS(C)(=O)=O
Tm [1]: 48.8 °C
IC50 [2]: 4100 nM

SMILES: Cn1nc(C(C)(C)C)cc1NC(=O)Nc1ccc(-c2ccc(CN3CCOCC3)nc2)c2ccccc12
Tm [1]: 57.9 °C
IC50 [3]: 230 nM
IC50 [4]: 29 nM

SMILES: COc1c(NC(=O)Nc2cccc3ccccc23)cc(C(C)(C)C)cc1NS(C)(=O)=O
Tm [1]: 56.3 °C
IC50 [2]: 79 nM

SMILES: Cc1ncc(-c2ccc(C(C)(C)C)cc2NC(=O)Nc2ccc(-c3ccc(CN4CCOCC4)nc3)c3ccccc23)cn1
Tm [1]: 56.6 °C
IC50 [3]: 350 nM
IC50 [4]: 29 nM

SMILES: Cc1ccc(C(C)C)cc1NC(=O)Nc1ccc(-c2ccc(CN3CCOCC3)nc2)c2ccccc12
Tm [1]: 52.3 °C
IC50 [4]: 76 nM

SMILES: Cc1ccc(-n2nc(C(C)(C)C)cc2NC(=O)Nc2ccc(-c3ccc(CN4CCOCC4)nc3)c3ccccc23)cc1
Tm [1]: 63.6 °C
IC50 [3]: 220 nM
IC50 [4]: 8 nM

SMILES: Cn1nc(C(C)(C)C)cc1NC(=O)Nc1ccc(OCCN2CCOCC2)c2ccccc12
Tm [1]: 54.5 °C
IC50 [3]: 10000 nM
IC50 [4]: 140 nM

SMILES: Cc1ccc(C(C)(C)C)cc1NC(=O)Nc1ccc(OCCN2CCOCC2)c2ccccc12
Tm [1]: 52.7 °C
IC50 [3]: > 10000 nM
IC50 [4]: 380 nM

SMILES: COc1ccc(C(C)(C)C)cc1NC(=O)c1cc2ccccc2o1
Tm [1]: 46.2 °C
IC50 [2]: > 10000 nM

SMILES: COc1ccc(C(C)(C)C)cc1NC(=O)c1cc2ccccc2s1
Tm [1]: 46.9 °C
IC50 [2]: > 10000 nM

SMILES: CCc1ccc(C(C)(C)C)cc1NC(=O)Nc1ccc(-c2ccc(CN3CCOCC3)nc2)c2ccccc12
Tm [1]: 53.9 °C
IC50 [3]: 700 nM
IC50 [4]: 8.8 nM

SMILES: COc1c(NC(=O)c2cc3ccccc3s2)cc(C(C)(C)C)cc1NS(C)(=O)=O
Tm [1]: 51.4 °C
IC50 [2]: 2700 nM

SMILES: Cc1ccc(-n2nc(C(C)(C)C)cc2NC(=O)Nc2ccc(OCCN3CCOCC3)c3ccccc23)cc1 [DORAMAPIMOD]
IC50 [3]: 780 nM
IC50 [4]: 18 nM
Activity [43]: inactive

SMILES: COc1ccc(C(C)(C)C)cc1NC(=O)Nc1cccc2ccccc12
Tm [1]: 50.3 °C
IC50 [2]: 3900 nM

Continued, in another order:

Tm [1]: 56.2 °C
IC50 [3]: 97 nM
IC50 [4]: 12 nM
SMILES: COc1c(NC(=O)Nc2ccc(-c3ccc(CN4CCOCC4)nc3)c3ccccc23)cc(C(C)(C)C)cc1C(=O)N(C)C

Tm [1]: 64.9 °C
IC50 [3]: 120 nM
IC50 [4]: 15 nM
SMILES: COc1c(NC(=O)Nc2ccc(-c3ccc(CN4CCOCC4)nc3)c3ccccc23)cc(C(C)(C)C)cc1N(C)C(C)=O

IC50 [5]: 3000 nM
Activity [6]: inactive
Activity [7]: inactive
IC50 [8]: 5200 nM
inhibition [9]: 62%
Tm [1]: 63.3 °C
IC50 [3]: 46 nM
IC50 [10]: 7200 nM
Activity [11]: inactive
Activity [12]: inactive
Activity [13]: inactive
Activity [14]: inactive
Activity [15]: inactive
Activity [16]: inactive
IC50 [17]: 5400 nM
IC50 [18]: 3200 nM
IC50 [19]: 6400 nM
Activity [20]: inactive
Activity [21]: inactive
Activity [22]: inactive
Activity [23]: inactive
Activity [24]: inactive
Activity [25]: inactive
Activity [26]: inactive
Activity [27]: inactive
Activity [28]: inactive
Activity [29]: inactive
Activity [30]: inactive
IC50 [31]: 480 nM
Activity [32]: inactive
Activity [33]: inactive
IC50 [34]: 8200 nM
Activity [35]: inactive
Activity [36]: inactive
IC50 [37]: 3 nM
IC50 [4]: 10 nM
IC50 [38]: 7700 nM
IC50 [39]: 2400 nM
IC50 [40]: 880 nM
Activity [41]: inactive
Activity [42]: inactive
Activity [44]: inactive
Activity [45]: inactive
Activity [46]: inactive
Activity [47]: inactive
Activity [48]: inactive
Activity [49]: inactive
SMILES: COc1c(NC(=O)Nc2ccc(-c3ccc(CN4CCOCC4)nc3)c3ccccc23)cc(C(C)(C)C)cc1NS(C)(=O)=O
inhibition in vivo at 3 mg/kg [43]: 57%

Tm [1]: 58.7 °C
IC50 [3]: 71 nM
IC50 [4]: 5.1 nM
SMILES: CCC(=O)Nc1cc(C(C)(C)C)cc(NC(=O)Nc2ccc(-c3ccc(CN4CCOCC4)nc3)c3ccccc23)c1OC

Tm [1]: 63.6 °C
IC50 [3]: 35 nM
IC50 [4]: 9 nM
SMILES: COc1c(NC(C)=O)cc(C(C)(C)C)cc1NC(=O)Nc1ccc(-c2ccc(CN3CCOCC3)nc2)c2ccccc12

Tm [1]: 65.6 °C
IC50 [3]: 97 nM
IC50 [4]: 10 nM
SMILES: CNC(=O)c1cc(C(C)(C)C)cc(NC(=O)Nc2ccc(-c3ccc(CN4CCOCC4)nc3)c3ccccc23)c1OC

Tm [1]: 56.7 °C
IC50 [3]: 110 nM
IC50 [4]: 12 nM
SMILES: COc1c(NC(N)=O)cc(C(C)(C)C)cc1NC(=O)Nc1ccc(-c2ccc(CN3CCOCC3)nc2)c2ccccc12

Tm [1]: 61.5 °C
IC50 [3]: 22 nM
IC50 [4]: 5 nM
SMILES: COc1c(N)cc(C(C)(C)C)cc1NC(=O)Nc1ccc(-c2ccc(CN3CCOCC3)nc2)c2ccccc12

Tm [1]: 65.5 °C
IC50 [3]: 74 nM
IC50 [4]: 9.4 nM
SMILES: COc1c(NC(=O)Nc2ccc(-c3ccc(CN4CCOCC4)nc3)c3ccccc23)cc(C(C)(C)C)cc1C(N)=O

Tm [1]: 57.9 °C
IC50 [3]: 140 nM
Kd [50]: 1.8 nM
IC50 [4]: 5.5 nM
solubility [51]: < 0.5 µg/mL
SMILES: COc1ccc(C(C)(C)C)cc1NC(=O)Nc1ccc(-c2ccc(CN3CCOCC3)nc2)c2ccccc12

Tm [1]: 54.6 °C
IC50 [3]: 180 nM
IC50 [4]: 9.4 nM
SMILES: Cc1ccc(C(C)(C)C)cc1NC(=O)Nc1ccc(-c2ccc(CN3CCOCC3)nc2)c2ccccc12

Tm [1]: 58.1 °C
IC50 [3]: 110 nM
IC50 [4]: 8.5 nM
SMILES: COC(=O)Nc1cc(C(C)(C)C)cc(NC(=O)Nc2ccc(-c3ccc(CN4CCOCC4)nc3)c3ccccc23)c1OC
